According to ChEMBL document CHEMBL2086239, “Synthesis and biological evaluation of combretastatin-amidobenzothiazole conjugates as potential anticancer agents” (Eur J Med Chem, 2012):
Activity calls are given as the source filed them. The calls are words filed in the database; no cut-off is given here.

How the values were obtained:
Assay type in all cases: functional
Malme-3M = assay: Growth inhibition of human MALME-3M cells after 48 hrs by SRB assay
Outline: (§1)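 NCI 60-cell-line screen: after preliminary screening, tested at five dose concentrations on 59 human tumour lines covering leukemia, lung, colon, CNS, melanoma, ovarian, renal, prostate and breast.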

SF-539 = assay: Growth inhibition of human SF539 cells after 48 hrs by SRB assay; details: SF-539, 48 h
Outline: (§2)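 NCI 60-cell-line panel, five-dose testing after preliminary screen; sulforhodamine B protein assay in DMEM with 10% FBS, 37 °C, 5% CO2, 100% humidity. Cells seeded and incubated 24 h before compound addition, then exposed 48 h. Absorbance read at 560 nm; growth percentage relative to control wells; GI50 taken as concentration giving 50% growth inhibition.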

HOP-62 = assay: Growth inhibition of human HOP62 cells after 48 hrs by SRB assay; details: HOP-62, 48 h; outline: as §1
786-0 = assay: Growth inhibition of human 786-0 cells after 48 hrs by SRB assay; details: 786-0, 48 h; outline: as §1
HT-29 = assay: Growth inhibition of human HT-29 cells after 48 hrs by SRB assay; details: HT-29, 48 h; outline: as §1
OVCAR-5 = assay: Growth inhibition of human OVCAR5 cells after 48 hrs by SRB assay; details: OVCAR-5, 48 h; outline: as §1
COLO 205 [1] = assay: Growth inhibition of human COLO205 cells after 48 hrs by SRB assay; details: COLO 205, 48 h; outline: as §1
T47D = assay: Growth inhibition of human T47D cells after 48 hrs by SRB assay; outline: as §2
RXF 393 = assay: Growth inhibition of human RXF393 cells after 48 hrs by SRB assay; details: RXF 393, 48 h; outline: as §1
SF-268 = assay: Growth inhibition of human SF268 cells after 48 hrs by SRB assay; details: SF-268, 48 h; outline: as §1
NCI-H226 = assay: Growth inhibition of human NCI-H226 cells after 48 hrs by SRB assay; details: NCI-H226, 48 h; outline: as §1
OVCAR-3 = assay: Growth inhibition of human OVCAR3 cells after 48 hrs by SRB assay; details: OVCAR-3, 48 h; outline: as §1
SK-MEL-28 = assay: Growth inhibition of human SK-MEL-28 cells after 48 hrs by SRB assay; details: SK-MEL-28, 48 h; outline: as §2
A549 = assay: Growth inhibition of human A549 cells after 48 hrs by SRB assay; details: A549, 48 h; outline: as §1
MCF7 [2] = assay: Cell cycle arrest in human MCF7 cells assessed as accumulation at S phase at 4 uM after 24 hrs by FACS analysis (reference value: 6.79%)
Hs-578T = assay: Growth inhibition of human Hs578T cells after 48 hrs by SRB assay; outline: as §1
MCF7 [3] = assay: Cytotoxicity against human MCF7 cells after 48 hrs assessed as inhibition of cell growth at 10 uM after 48 hrs by SRB assay relative to control; details: MCF7, 48 h, read-out: GI
Outline: (§3)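 SRB protein assay in DMEM with 10% FBS at 37 °C, 5% CO2, 100% relative humidity. Cells seeded in 96-well plates, incubated 24 h, then exposed to drug at 10 µM for 48 h and processed per standard protocol. Absorbance read at 560 nm; growth percentage calculated for test wells relative to control wells.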

MCF7 [4] = assay: Cell cycle arrest in human MCF7 cells assessed as accumulation at G1 phase at 4 uM after 24 hrs by FACS analysis (reference value: 58.33%)
SR = assay: Growth inhibition of human SR cells after 48 hrs by SRB assay; outline: as §2
NCI/ADR-RES = assay: Growth inhibition of human NCI/ADR-RES cells after 48 hrs by SRB assay; outline: as §1
OVCAR-8 = assay: Growth inhibition of human OVCAR8 cells after 48 hrs by SRB assay; details: OVCAR-8, 48 h; outline: as §1
SF-295 = assay: Growth inhibition of human SF295 cells after 48 hrs by SRB assay; details: SF-295, 48 h; outline: as §2
PC-3 = assay: Cytotoxicity against human PC3 cells after 48 hrs assessed as inhibition of cell growth at 10 uM after 48 hrs by SRB assay relative to control; details: PC-3, 48 h, read-out: GI; outline: as §3
SW-620 = assay: Growth inhibition of human SW620 cells after 48 hrs by SRB assay; details: SW-620, 48 h; outline: as §2
SK-MEL-2 = assay: Growth inhibition of human SK-MEL-2 cells after 48 hrs by SRB assay; details: SK-MEL-2, 48 h; outline: as §2
HEp-2 = assay: Cytotoxicity against human Hep2 cells after 48 hrs assessed as inhibition of cell growth at 10 uM after 48 hrs by SRB assay relative to control; details: HEp-2, 48 h, read-out: GI; outline: as §3
TK-10 = assay: Growth inhibition of human TK10 cells after 48 hrs by SRB assay; details: TK-10, 48 h; outline: as §2
SNB-19 = assay: Growth inhibition of human SNB19 cells after 48 hrs by SRB assay; details: SNB-19, 48 h; outline: as §2
MDA-MB-435 = assay: Growth inhibition of human MDA-MB-435 cells after 48 hrs by SRB assay; details: MDA-MB-435, 48 h; outline: as §1
M14 = assay: Growth inhibition of human M14 cells after 48 hrs by SRB assay; details: M14, 48 h; outline: as §1
UACC-257 = assay: Growth inhibition of human UACC257 cells after 48 hrs by SRB assay; details: UACC-257, 48 h; outline: as §2
SN12C = assay: Growth inhibition of human SN12C cells after 48 hrs by SRB assay; outline: as §2
SNB-75 = assay: Growth inhibition of human SNB75 cells after 48 hrs by SRB assay; details: SNB-75, 48 h; outline: as §2
UACC-62 = assay: Growth inhibition of human UACC62 cells after 48 hrs by SRB assay; details: UACC-62, 48 h; outline: as §2
NCI-H322M = assay: Growth inhibition of human NCI-H322M cells after 48 hrs by SRB assay; outline: as §1
COLO 205 [5] = assay: Cytotoxicity against human COLO205 cells after 48 hrs assessed as inhibition of cell growth at 10 uM after 48 hrs by SRB assay relative to control; details: COLO 205, 48 h, read-out: GI; outline: as §3
IMR-32 = assay: Cytotoxicity against human IMR32 cells after 48 hrs assessed as inhibition of cell growth at 10 uM after 48 hrs by SRB assay relative to control; details: IMR-32, 48 h, read-out: GI; outline: as §3
NCI-H522 = assay: Growth inhibition of human NCI-H522 cells after 48 hrs by SRB assay; details: NCI-H522, 48 h; outline: as §1
HOP-92 = assay: Growth inhibition of human HOP92 cells after 48 hrs by SRB assay; details: HOP-92, 48 h; outline: as §1
THP-1 = assay: Cytotoxicity against human THP1 cells after 48 hrs assessed as inhibition of cell growth at 10 uM after 48 hrs by SRB assay relative to control; details: THP-1, 48 h, read-out: GI; outline: as §3
MOLT-4 = assay: Growth inhibition of human MOLT4 cells after 48 hrs by SRB assay; details: MOLT-4, 48 h; outline: as §1

**Q.** How did the GI50 (Malme-3M) turn out when COc1ccc2nc(NC(=O)COc3cc(/C=C\c4cc(OC)c(OC)c(OC)c4)ccc3OC)sc2c1 was run?
**A.** The GI50 was “inactive”.

**Q.** What about the GI50 (SF-539) of the same compound?
**A.** The GI50 was 2.84 µM.

**Q.** What about the GI50 (HOP-62) of the same compound?
**A.** Its GI50 is 23 µM.

**Q.** What about the GI50 (786-0) of the same compound?
**A.** The GI50 was 7.52 µM.

**Q.** What about the GI50 (HT-29) of the same compound?
**A.** The GI50 was 3.34 µM.

**Q.** What about the GI50 (OVCAR-5) of the same compound?
**A.** Its GI50 is 5.89 µM.

**Q.** And the GI50 (COLO 205 [1])?
**A.** Its GI50 is 3.89 µM.

**Q.** And the GI50 (T47D)?
**A.** The GI50 was 4.03 µM.

**Q.** What about the GI50 (RXF 393) of the same compound?
**A.** Its GI50 is 2.5 µM.

**Q.** What about the GI50 (SF-268) of the same compound?
**A.** The GI50 was 4.31 µM.

**Q.** What about the GI50 (NCI-H226) of the same compound?
**A.** The GI50 was 4.51 µM.

**Q.** And the GI50 (OVCAR-3)?
**A.** Its GI50 is 2.17 µM.

**Q.** And the GI50 (SK-MEL-28)?
**A.** The GI50 was 4.41 µM.

**Q.** And the GI50 (A549)?
**A.** Its GI50 is 5.19 µM.

**Q.** What about the Activity (MCF7 [2]) of the same compound?
**A.** The Activity was 7.12%.

**Q.** And the GI50 (Hs-578T)?
**A.** The GI50 was 4.15 µM.

**Q.** What about the inhibition of growth at 10 µM (MCF7 [3]) of the same compound?
**A.** Its inhibition of growth at 10 µM is 53%.

**Q.** And the Activity (MCF7 [4])?
**A.** Its Activity is 62.81%.

**Q.** And the GI50 (SR)?
**A.** Its GI50 is 3.69 µM.

**Q.** And the GI50 (NCI/ADR-RES)?
**A.** The GI50 was 2.3 µM.

**Q.** What about the GI50 (OVCAR-8) of the same compound?
**A.** The GI50 was 5.28 µM.

**Q.** What about the GI50 (SF-295) of the same compound?
**A.** Its GI50 is 1.84 µM.

**Q.** And the inhibition of growth at 10 µM (PC-3)?
**A.** The inhibition of growth at 10 µM was 33%.

**Q.** What about the GI50 (SW-620) of the same compound?
**A.** Its GI50 is 5.1 µM.

**Q.** What about the GI50 (SK-MEL-2) of the same compound?
**A.** Its GI50 is 4.07 µM.

**Q.** And the inhibition of growth at 10 µM (HEp-2)?
**A.** Its inhibition of growth at 10 µM is 71%.

**Q.** What about the GI50 (TK-10) of the same compound?
**A.** The GI50 was 7.54 µM.

**Q.** And the GI50 (SNB-19)?
**A.** Its GI50 is 6.3 µM.

**Q.** What about the GI50 (MDA-MB-435) of the same compound?
**A.** Its GI50 is 1.16 µM.

**Q.** And the GI50 (M14)?
**A.** The GI50 was 4.33 µM.

**Q.** What about the GI50 (UACC-257) of the same compound?
**A.** Its GI50 is 63 µM.

**Q.** What about the GI50 (SN12C) of the same compound?
**A.** The GI50 was 5.75 µM.

**Q.** And the GI50 (SNB-75)?
**A.** The GI50 was 1.91 µM.

**Q.** And the GI50 (UACC-62)?
**A.** Its GI50 is 5.93 µM.

**Q.** And the GI50 (NCI-H322M)?
**A.** The GI50 was “inactive”.

**Q.** What about the inhibition of growth at 10 µM (COLO 205 [5]) of the same compound?
**A.** The inhibition of growth at 10 µM was 56%.

**Q.** What about the inhibition of growth at 10 µM (IMR-32) of the same compound?
**A.** The inhibition of growth at 10 µM was 73%.

**Q.** What about the GI50 (NCI-H522) of the same compound?
**A.** Its GI50 is 3.09 µM.

**Q.** And the GI50 (HOP-92)?
**A.** Its GI50 is 6.28 µM.

**Q.** And the inhibition of growth at 10 µM (THP-1)?
**A.** Its inhibition of growth at 10 µM is 72%.

**Q.** What about the GI50 (MOLT-4) of the same compound?
**A.** Its GI50 is 3.87 µM.
